Where no end group is shown, it is not given here.
Legend:
[1] = Circular dichroism spectroscopy; assay type: physicochemical; details: CD, CDNN
In short: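 POPE/POPG (7:3) dried from chloroform under N2 overnight, resuspended in PBS pH 7.4 and extruded through 0.1-μm membranes to form SUVs, used within 6 h. Peptide at 0.5 mM in PBS pH 7.4, alone or with SUVs. Spectra taken at 25°C from 250–190 nm in a 0.1-mm quartz cell, 1-nm steps, 60 nm/min. Each spectrum averaged three scans and was baseline-subtracted. Helix content estimated by CDNN 2.1.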

MCF-7 cells = experiment: PI and Annexin V staining, fluorescent images; assay type: cell-based; details: 5 μM, in comparison with AP1-Z1
In short: (§1)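 MCF-7 (DMEM, 5% FBS) or MCF-10A (DMEM/F12 with horse serum, hydrocortisone, insulin, EGF, cholera toxin) seeded at 2 × 10^4 cells/well in 48-well plates and cultured 24 h. Peptide added, with PBS as negative control. After 1−3 h, Alexa Fluor 488 Annexin V (1:250 v/v) and PI (1:1,000 v/v) were added for 30 min at 37°C. Cells were then imaged by fluorescence microscopy.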

[2] = tested on: MCF 7, A375 and U87 cancer cell lines; experiment: MTT assay, comparison over three cancer cell lines; assay type: cell-based; details: result in words
In short: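 Lines used: MCF-7 (DMEM, 5% FBS) and A375 and U87 (DMEM, 10% FBS, penicillin/streptomycin). Seeded at 5,000 cells/well and grown 24 h. Peptides were diluted from 10 mM stock in medium; PBS served as control; triplicates. After 24 h exposure, MTT was added for 4 h at 37°C. Formazan was dissolved in DMSO and OD read at 550 nm.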

MCF-10A cells [3] = experiment: PI and Annexin V staining, fluorescent images; assay type: cell-based, human; details: 5.0 μM
In short: as §1

MCF-10A cells [4] = experiment: Apoptosis assay, flow cytometry Annexin V/PI; assay type: cell-based, human; details: 5 μM, normal breast cell line
In short: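 MCF-10A cells, a normal breast line, grown in DMEM/F12 with 5% horse serum, hydrocortisone, insulin, EGF and cholera toxin. Seeded at 2 × 10^5 cells/mL in 6-well plates and cultured 24 h before peptide exposure; PBS served as negative control. After 1−3 h, cells were washed in cold PBS and set to 1 × 10^6 cells/mL in Annexin-binding buffer. Stained with Alexa Fluor 488 Annexin V plus PI for 10 min at room temperature. Read by flow cytometry, excitation 488 nm, emission 530 and 575 nm.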

HUVECs = experiment: Anti-angiogenesis assay; assay type: cell-based, human; details: 10.0 μM, 10−12 h, in comparison with the blank control (PBS), one-way ANOVA, Angiogenesis Analyzer for ImageJ
In short: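 HUVECs grown in Medium 200 with low serum growth supplement at 37°C, 5% CO2. Matrigel thawed overnight at 4°C, added to μ-Slide wells and polymerised 30−60 min in a humidified incubator. HUVECs at 1 × 10^5 cells/mL were added and incubated 10−12 h at 37°C, 5% CO2, with a PBS-treated negative control. Tube formation was then imaged by fluorescence microscopy.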

[5] = tested on: breast cancer cell line, MCF-7; experiment: MTT assay; assay type: cell-based; details: MCF-7, 24-h incubation with peptide, triplicate, OD 550 nm
In short: (§2)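 ATCC cells were maintained at 37°C, 5% CO2: U87 and A375 in DMEM with 10% FBS and 1% penicillin/streptomycin, MCF-7 in DMEM with 5% FBS. They were seeded at 5,000 cells/well and grown 24 h. Peptide came from a 10 mM stock diluted in medium; controls got PBS. MTT (5 mg/mL in PBS, pH 7.4) was added for 4 h, then formazan was dissolved in DMSO.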

[6] = tested on: malignant melanoma cell line, A375; experiment: MTT assay; assay type: cell-based; details: A375, 24-h incubation with peptide, triplicate, OD 550 nm
In short: as §2

[7] = tested on: brain glioma cell line, U87; experiment: MTT assay; assay type: cell-based; details: U87, 24-h incubation with peptide, triplicate, OD 550 nm
In short: as §2

[8] = 0.5 mM peptide in 1× PBS buffer pH 7.4, 25°C, average of three scans

Substance	α helix ratio [1, 8]	IC50 [5]	IC50 [6]	IC50 [7]	further results
FLFSLIKHAIKGLISAFK [AP1-Z3a]	24.28%				
FLFKLIKKAIKKLIKAFK [AP1-Z7]	16.16%				α helix ratio ([1]; 0.5 mM peptide in POPE/POPG (7:3) SUVs in 1× PBS, 3:1 lipid:peptide): 44.95%
FLFKLIPKAIKGLIKAFK [AP1-Z5a]					apoptosis of MCF-7 cells (ANXA5/PI fluorescent images) (MCF-7 cells): significantly induced the apoptosis; IC50 relative to the other peptides [2]: relatively lower; apoptosis of MCF-10A cells (ANXA5/PI fluorescent images) (MCF-10A cells [3]): no significant change in the apoptosis; apoptosis of MCF-10A cells (MCF-10A cells [4]): did not significantly promote the apoptosis; angiogenesis (tube formation of HUVECs) (HUVECs): significantly inhibited angiogenesis
FLFKLIKHAIKGLIKAFK-NH2 [AP1-Z5b]		1.04 µM	2.61 µM	3.12 µM	
FLFSLIPHAISGLISAFK-NH2 [AP1-Z1]		7.22 µM	9.48 µM	10.2 µM	
